This is an account of results in ChEMBL document CHEMBL5107954, “Potency and metabolic stability: a molecular hybrid case in the design of novel PF74-like small molecules targeting HIV-1 capsid protein” (RSC Med Chem, 2021).

pEC50: −log10 of the molar value.

A short description of series [1]: Cytotoxicity against human TZM cells expressing GFP assessed as inhibition of cell growth incubated for 72 hrs by XTT assay. Type of series: toxicity, cell-based. The procedure, abridged: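 TZM-GFP cells at 1 × 10^4 cells/well were exposed continuously to increasing compound concentrations for 72 h. Viable cells were read by XTT. CC50 came from a log(inhibitor) vs. normalized response, variable-slope curve fit. Run in duplicate, ≥2 independent experiments, mean ± SD.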
Background: Formazan colour is commonly taken as a measure of viable cells.

Series [2] concerns Human immunodeficiency virus 1. Description: Binding affinity to HIV-1 capsid protein 121 expressed in Escherichia coli BL21 (DE3) cells assessed as change in melting temperature at 20 uM measured every 10 sec by RT-PCR based thermal shift assay. The procedure, abridged:
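Crosslinked hexameric CA A14C/E45C/W184A/M185A (CA121), purified protein at 7.5 μM in 50 mM sodium phosphate pH 8.0 with 1× Sypro Orange; compound 20 μM or DMSO control, 1% DMSO final. Heated 25 to 95 °C at 0.2 °C per 10 s in a real-time PCR instrument; fluorescence Ex 475–500, Em 520–590 nm. ΔTm is the hexamer melting point with compound minus DMSO control.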

Series [3] can be described thus: Metabolic stability in human liver microsomes assessed as half-life at 1 uM measured upto 15 mins in the presence of NADPH as co-factor by LC-MS/MS analysis. It is filed as ADME, Microsome. (In general: Liver microsomes are a subcellular fraction often used to study metabolism.)
The nature of series [4]: Antiviral activity against wild type HIV1 NL4-3 infected in human TZM cells expressing GFP assessed as inhibition of viral LTR-activated GFP expression preincubated with compound for 24 hrs followed by viral infection and measured after 48 hrs. It is filed as functional, cell-based. The conditions noted are these: Human immunodeficiency virus 1, NL4-3, TZM. The procedure, abridged:
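TZM-GFP cells at 1 × 10^4 cells/well were treated with increasing compound concentrations, then infected 24 h later with HIV-1 NL4-3 at MOI 0.1. After 48 h, GFP-positive cells were counted by imaging and compared with DMSO controls. EC50 came from a log(inhibitor) vs. normalized response, variable-slope fit. Run in duplicate, ≥2 independent experiments, mean ± SD.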

A short description of series [5]: Metabolic stability in mouse liver microsomes assessed as half-life at 1 uM measured upto 15 mins in the presence of NADPH as co-factor by LC-MS/MS analysis. Type of series: ADME, Microsome.
Series [6] in a line: Potency index, ratio of test compound EC50 to PF74 EC50 for antiviral activity against wild type HIV1 NL4-3 infected in human TZM cells expressing GFP assessed as inhibition of viral LTR-activated GFP expression preincubated with compound for 24 hrs followed by viral infection and measured after 48 hrs. Type of series: functional, Human immunodeficiency virus 1. The following applies: time 72 hrs.

Series [7] can be described thus: Metabolic stability in human liver microsomes assessed as half-life measured upto 60 mins in the presence of NADPH as co-factor by LC-MS/MS analysis. It is filed as ADME, Microsome.

For orientation: CC50 means the concentration giving 50% cytotoxicity. A word on the ΔTm: it is the change in melting temperature against a reference sample. As a reminder, the half-life is the time in which the quantity being followed falls by half. Broadly, the pEC50 is −log10 of the EC50, conventionally taken in molar units. Consider `CN(C(=O)[C@H](Cc1ccccc1)NC(=O)CN1CCN(C(=O)c2ccccc2[N+](=O)[O-])CC1=O)c1ccc(Cl)cc1`, for which, in series [1], the CC50 at 72 h was more than 50 µM. The thermal shift (ΔTm) in series [2] was 2.6 °C. Further, the half-life at 1 µM amounted to 3.8 min in series [3] and 0.9 min in series [5]. Also, the pEC50 in series [4] was 5.57.
On to `CN(C(=O)[C@H](Cc1ccccc1)NC(=O)CN1CCN(C(=O)c2ccccc2Cl)CC1=O)c1ccc(Cl)cc1`, for which the CC50 at 72 h in series [1] was more than 50 µM. Moreover, in series [2], the thermal shift (ΔTm) was 1.5 °C. For the same compound, the half-life at 1 µM in series [3] amounted to 6.2 min; in series [5] it was 1.1 min. Moreover, the pEC50 in series [4] is 5.19.
In the case of `CN(C(=O)[C@H](Cc1ccccc1)NC(=O)CN1CCN(C(=O)c2cccc([N+](=O)[O-])c2)CC1=O)c1ccc(Cl)cc1`, the CC50 at 72 h in series [1] is more than 50 µM. Further, the ΔTm in series [2] is 1.5 °C. Moreover, the half-life at 1 µM in series [3] stood at 2.6 min; in series [5] it was 0.8 min. The pEC50 in series [4] was 5.03.
On the same counts, the results for `CN(C(=O)[C@H](Cc1ccccc1)NC(=O)CN1CCN(C(=O)c2ccccc2Br)CC1=O)c1ccc(Cl)cc1` are more than 50 µM, 1.1 °C, 7.9 min, 1.8 min and 5.42.
On the same counts, the results for `CN(C(=O)[C@H](Cc1ccccc1)NC(=O)CN1CCN(C(=O)c2ccccc2F)CC1=O)c1ccc(Cl)cc1` are more than 50 µM, 1.6 °C, 4.1 min, 0.9 min and 5.02.
As to `CN(C(=O)[C@H](Cc1ccccc1)NC(=O)CN1CCN(C(=O)c2ccc(Cl)cc2)CC1=O)c1ccc(Cl)cc1`, the CC50 at 72 h in series [1] is more than 50 µM. Also, in series [2], the shift in melting temperature (ΔTm) amounted to 1.3 °C. Besides, the half-life at 1 µM in series [3] came out at 7.5 min; in series [5], 1.3 min. In series [4], the negative logarithm of the EC50 (pEC50) was 5.04.
The corresponding values for `CN(C(=O)[C@H](Cc1ccccc1)NC(=O)CN1CCN(C(=O)c2cccc(Br)c2)CC1=O)c1ccc(Cl)cc1` are more than 50 µM, 1.1 °C, 4.8 min, 1.4 min and 5.05.
For the compound `CN(C(=O)[C@H](Cc1ccccc1)NC(=O)CNC(=O)c1ccccc1)c1ccc(Cl)cc1`, in series [6], the “Ratio EC50” value stood at 1.4. Moreover, the half-life in series [7] worked out at 36 min. In addition, in series [4], the pEC50 is 6.06.
